{
  "source": "ChEMBL document CHEMBL1127042",
  "about": "“Molecular size and flexibility as determinants of selectivity in the oxidation of N-methyl-4-phenyl-1,2,3,6-tetrahydropyridine analogs by monoamine oxidase A and B” (J Med Chem, 1993)",
  "key": {"[1]": {"substrate": "CN1CC=C(CCc2ccc3ccccc3c2)CC1", "experiment": "(§1) Michaelis-Menten constant against MAO A.", "how_it_was_run": "(§2)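 Human liver MAO A expressed in yeast, purified. Initial oxidation rates measured polarographically (O2 uptake) at 30 °C in sodium phosphate buffer, pH 7.2, with 0.2% (w/v) Brij-35. Enzyme was added last to start the reaction, and its amount was set so rates were read within 60-120 s. Vmax came from double-reciprocal plots. TN was Vmax divided by flavin content. Flavin content was found from the optical density change on anaerobic reduction by kynuramine.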"}, "[2]": {"substrate": "CN1CC=C(CCc2cccc3ccccc23)CC1", "experiment": "as §1", "how_it_was_run": "as §2"}, "[3]": {"substrate": "CN1CC=C(CCc2ccccc2)CC1", "experiment": "as §1", "how_it_was_run": "as §2"}, "[4]": {"substrate": "CN1CC=C(CCc2cccs2)CC1", "experiment": "as §1", "how_it_was_run": "as §2"}, "[5]": {"substrate": "CN1CC=C(CCc2ccsc2)CC1", "experiment": "as §1", "how_it_was_run": "as §2"}, "[6]": {"substrate": "CN1CC=C(Cc2ccc3ccccc3c2)CC1", "experiment": "as §1", "how_it_was_run": "as §2"}, "[7]": {"substrate": "CN1CC=C(Cc2cccc3ccccc23)CC1", "experiment": "as §1", "how_it_was_run": "as §2"}, "[8]": {"substrate": "CN1CC=C(Cc2ccccc2)CC1", "experiment": "as §1", "how_it_was_run": "as §2"}, "[9]": {"substrate": "CN1CC=C(Cc2cccs2)CC1", "experiment": "as §1", "how_it_was_run": "as §2"}, "[10]": {"substrate": "CN1CC=C(Cc2ccsc2)CC1", "experiment": "as §1", "how_it_was_run": "as §2"}, "[11]": {"substrate": "CN1CC=C(c2ccc3ccccc3c2)CC1", "experiment": "as §1", "how_it_was_run": "as §2"}, "[12]": {"substrate": "CN1CC=C(c2cccc3ccccc23)CC1", "experiment": "as §1", "how_it_was_run": "as §2"}, "[13]": {"substrate": "CN1CC=C(c2cccs2)CC1", "experiment": "as §1", "how_it_was_run": "as §2"}, "[14]": {"substrate": "CN1CC=C(c2ccsc2)CC1", "experiment": "as §1", "how_it_was_run": "as §2"}, "[15]": {"substrate": "NCCC(=O)c1ccccc1N", "experiment": "as §1", "how_it_was_run": "as §2"}, "[16]": {"substrate": "NCc1ccccc1", "experiment": "as §1", "how_it_was_run": "as §2"}, "[17]": {"substrate": "CN1CC=C(CCc2ccc3ccccc3c2)CC1", "experiment": "(§3) Michaelis-Menten constant against MAO B.", "parameters": "species or system Bos taurus", "how_it_was_run": "(§4)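 Beef liver MAO B, purified. Initial oxidation rates measured polarographically at 30 °C in sodium phosphate buffer, pH 7.2, with 0.2% (w/v) Brij-35. The reaction was started by adding enzyme, dosed so rates were measurable within 60-120 s. Vmax came from double-reciprocal plots. Turnover number was Vmax per flavin content. Flavin content came from the optical density change on anaerobic reduction by benzylamine.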"}, "[18]": {"substrate": "CN1CC=C(CCc2cccc3ccccc23)CC1", "experiment": "as §3", "parameters": "species or system Bos taurus", "how_it_was_run": "as §4"}, "[19]": {"substrate": "CN1CC=C(CCc2ccccc2)CC1", "experiment": "as §3", "parameters": "species or system Bos taurus", "how_it_was_run": "as §4"}, "[20]": {"substrate": "CN1CC=C(CCc2cccs2)CC1", "experiment": "as §3", "parameters": "species or system Bos taurus", "how_it_was_run": "as §4"}, "[21]": {"substrate": "CN1CC=C(CCc2ccsc2)CC1", "experiment": "as §3", "parameters": "species or system Bos taurus", "how_it_was_run": "as §4"}, "[22]": {"substrate": "CN1CC=C(Cc2ccc3ccccc3c2)CC1", "experiment": "as §3", "parameters": "species or system Bos taurus", "how_it_was_run": "as §4"}, "[23]": {"substrate": "CN1CC=C(Cc2cccc3ccccc23)CC1", "experiment": "as §3", "parameters": "species or system Bos taurus", "how_it_was_run": "as §4"}, "[24]": {"substrate": "CN1CC=C(Cc2ccccc2)CC1", "experiment": "as §3", "parameters": "species or system Bos taurus", "how_it_was_run": "as §4"}, "[25]": {"substrate": "CN1CC=C(Cc2cccs2)CC1", "experiment": "as §3", "parameters": "species or system Bos taurus", "how_it_was_run": "as §4"}, "[26]": {"substrate": "CN1CC=C(Cc2ccsc2)CC1", "experiment": "as §3", "parameters": "species or system Bos taurus", "how_it_was_run": "as §4"}, "[27]": {"substrate": "CN1CC=C(c2ccc3ccccc3c2)CC1", "experiment": "as §3", "parameters": "species or system Bos taurus", "how_it_was_run": "as §4"}, "[28]": {"substrate": "CN1CC=C(c2cccc3ccccc23)CC1", "experiment": "as §3", "parameters": "species or system Bos taurus", "how_it_was_run": "as §4"}, "[29]": {"substrate": "CN1CC=C(c2cccs2)CC1", "experiment": "as §3", "parameters": "species or system Bos taurus", "how_it_was_run": "as §4"}, "[30]": {"substrate": "CN1CC=C(c2ccsc2)CC1", "experiment": "as §3", "parameters": "species or system Bos taurus", "how_it_was_run": "as §4"}, "[31]": {"substrate": "NCCC(=O)c1ccccc1N", "experiment": "as §3", "parameters": "species or system Bos taurus", "how_it_was_run": "as §4"}, "[32]": {"substrate": "NCc1ccccc1", "experiment": "as §3", "parameters": "species or system Bos taurus", "how_it_was_run": "as §4"}},
  "data": [
    {"protein": "Amine oxidase [flavin-containing] A (Homo sapiens) (protein) MENQEKASIAGHMFDVVVIGGGISGLSAAKLLTEYGVSVLVLEARDRVGGRTYTIRNEHVDYVDVGGAYVGPTQNRILRLSKELGIETYKVNVSERLVQYVKGKTYPFRGAFPPVWNPIAYLDYNNLWRTIDNMGKEIPTDAPWEAQHADKWDKMTMKELIDKICWTKTARRFAYLFVNINVTSEPHEVSALWFLWYVKQCGGTTRIFSVTNGGQERKFVGGSGQVSERIMDLLGDQVKLNHPVTHVDQSSDNIIIETLNHEHYECKYVINAIPPTLTAKIHFRPELPAERNQLIQRLPMGAVIKCMMYYKEAFWKKKDYCGCMIIEDEDAPISITLDDTKPDGSLPAIMGFILARKADRLAKLHKEIRKKKICELYAKVLGSQEALHPVHYEEKNWCEEQYSGGCYTAYFPPGIMTQYGRVIRQPVGRIFFAGTETATKWSGYMEGAVEAGERAAREVLNGLGKVTEKDIWVQEPESKDVPAVEITHTFWERNLPSVSGLLKIIGFSTSVTALGFVLYKYKLLPRS", "values": [
      {"measurement": "Km", "setting": "[1]", "result": 43, "unit": "µM"},
      {"measurement": "Km", "setting": "[2]", "result": 76, "unit": "µM"},
      {"measurement": "Km", "setting": "[3]", "result": 120, "unit": "µM"},
      {"measurement": "Km", "setting": "[4]", "result": 108, "unit": "µM"},
      {"measurement": "Km", "setting": "[5]", "result": 130, "unit": "µM"},
      {"measurement": "Km", "setting": "[6]", "result": 36, "unit": "µM"},
      {"measurement": "Km", "setting": "[7]", "result": 167, "unit": "µM"},
      {"measurement": "Km", "setting": "[8]", "result": 66, "unit": "µM"},
      {"measurement": "Km", "setting": "[9]", "result": 48, "unit": "µM"},
      {"measurement": "Km", "setting": "[10]", "result": 136, "unit": "µM"},
      {"measurement": "Km", "setting": "[11]", "result": 4.6, "unit": "µM"},
      {"measurement": "Km", "setting": "[12]", "result": 74, "unit": "µM"},
      {"measurement": "Km", "setting": "[13]", "result": 188, "unit": "µM"},
      {"measurement": "Km", "setting": "[14]", "result": 102, "unit": "µM"},
      {"measurement": "Km", "setting": "[15]", "result": 170, "unit": "µM"},
      {"measurement": "Km", "setting": "[16]", "result": 780, "unit": "µM"}
    ]},
    {"protein": "Amine oxidase [flavin-containing] B (Bos taurus) (protein) MSSKCDVVVVGGGISGMAAAKLLHDSGLNVIVLEARDRVGGRTYTLRNQKVKYVDLGGSYVGPTQNHILRLSKELGLETYKVNEVERLIHHTKGKSYPFRGSFPSVWNPITYLDHNNLWRTMDDMGREIPSDAPWKAPLAEQWDLMTMKELLDKICWTESSKQLAILFVNLCVTAEIHEVSALWFLWYVKQCGGTTRIFSTSNGGQERKFVGGSGQVSERIMDLLGDRVKLERPVIHIDQTGENVLVETLNHELYEAKYVISAVPPVLGMKIHFNPPLPMMRNQLITRVPLGSVIKSIVYYKEPFWRNMDYCGSMIIEGEEAPVAYALDDTKPDGSYPAIIGFILAHKARKLARLTKEERLKKLCDLYAKVLGSQEALHPVHYEEKNWCEEQYSGGCYTSYFPPGIMTQYGRVLRQPVGRIYFAGTETATHWSGYMEGAVEAGERAAREILHAMGKIPEDEIWLPEPESVDVPAKPITTTFLQRHLPSVPGLLKLIGLTTIFSATALGFLAHKRGLLVRI", "values": [
      {"measurement": "Km", "setting": "[17]", "result": 1030, "unit": "µM"},
      {"measurement": "Km", "setting": "[18]", "result": 1280, "unit": "µM"},
      {"measurement": "Km", "setting": "[19]", "result": 54, "unit": "µM"},
      {"measurement": "Km", "setting": "[20]", "result": 49, "unit": "µM"},
      {"measurement": "Km", "setting": "[21]", "result": 57, "unit": "µM"},
      {"measurement": "Km", "setting": "[22]", "result": 840, "unit": "µM"},
      {"measurement": "Km", "setting": "[23]", "result": 850, "unit": "µM"},
      {"measurement": "Km", "setting": "[24]", "result": 154, "unit": "µM"},
      {"measurement": "Km", "setting": "[25]", "result": 102, "unit": "µM"},
      {"measurement": "Km", "setting": "[26]", "result": 195, "unit": "µM"},
      {"measurement": "Km", "setting": "[27]", "result": 730, "unit": "µM"},
      {"measurement": "Km", "setting": "[28]", "result": 110, "unit": "µM"},
      {"measurement": "Km", "setting": "[29]", "result": 168, "unit": "µM"},
      {"measurement": "Km", "setting": "[30]", "result": 26, "unit": "µM"},
      {"measurement": "Km", "setting": "[31]", "result": 84, "unit": "µM"},
      {"measurement": "Km", "setting": "[32]", "result": 290, "unit": "µM"}
    ]}
  ]
}
